This note sets out measurements from ChEMBL document CHEMBL4145692, “Discovery of a Locally and Orally Active CXCL12 Neutraligand (LIT-927) with Anti-inflammatory Effect in a Murine Model of Allergic Airway Hypereosinophilia” (J Med Chem, 2018).

In series [1] the test system is Mus musculus. The series can be described thus: Toxicity in Balb/c mouse model of hypereosinophilia assessed as reduction in body weight at 350 umol/kg, ip dosed daily 2 hrs before allergen challenge for 3 days and measured 24 hrs after last dose. Set-up: scale not given: the % may be the effect or the level left. In kind it is organism-based. The settings on record: in vivo. The procedure, abridged:
(§1)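 Same OVA model with i.p. dosing 2 h before each of the three challenges: neutraligands 350 μmol/kg in PBS/CMC 1%, AMD3100 12.6 μmol/kg, dexamethasone 2.5 μmol/kg. Body and spleen weight loss recorded 24 h after three daily administrations; n=6/group.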

Series [2] has as its system Mus musculus. Briefly: Toxicity in Balb/c mouse model of hypereosinophilia assessed as reduction in spleen weight at 12.6 umol/kg, ip dosed daily 2 hrs before allergen challenge for 3 days and measured 24 hrs after last dose. In kind it is organism-based. The settings on record: in vivo. The procedure, abridged: as §1
Series [3] has as its target C-C motif chemokine 2 (Homo sapiens) (UniProt P13500). The series can be described thus: Binding affinity to CCL2 (unknown origin) assessed as inhibition of CCL2-induced increase in intracellular calcium level in EGFP-tagged CCR2 expressing HEK cells at 10 uM. On the technique in general: A change in cytosolic calcium serves as a functional read-out for many receptors and channels.

In series [4] the target is T1, C-C motif chemokine 17 (Homo sapiens) (UniProt Q92583).
T1 sequence (whole entry): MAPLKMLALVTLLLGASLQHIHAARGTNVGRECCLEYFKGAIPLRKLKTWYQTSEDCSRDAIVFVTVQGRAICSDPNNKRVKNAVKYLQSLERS
Briefly: Binding affinity to CCL17 (unknown origin) assessed as inhibition of CCL17-induced increase in intracellular calcium level in EGFP-tagged CCR4 expressing HEK cells at 10 uM.

The test system of series [5] is Mus musculus. Briefly: Inhibition of eosinophil infiltration in Balb/c mouse model of 8 day model of allergic eosinophilic airway inflammation at 300 nmol/kg dosed intranasally 2 hrs before ovalbumin challenge by hemocytometry. In kind it is functional. The conditions noted are these: inhaled or nasal. A digest of the protocol:
(§2)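 OVA/alum-sensitized Balb/c mice challenged intranasally with OVA on days 5–7. Compounds at 300 nmol/kg in 10% PBS/Cdx given intranasally 2 h before each challenge. BAL 24 h after the last challenge; eosinophils, neutrophils and lymphocytes counted by hemocytometer and differential cytospin; n=6/group.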

The subject of series [6] is Mus musculus. Briefly: Toxicity in Balb/c mouse model of hypereosinophilia assessed as prostration at 350 umol/kg, ip dosed daily 2 hrs before allergen challenge for 10 days and measured 24 hrs after last dose. In kind it is organism-based. The settings on record: in vivo. The procedure, abridged:
(§3)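 Mice given 10 daily administrations at 350 μmol/kg. Monitored for weight loss and for signs of toxicity, including prostration and bristly hair.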

The test system of series [7] is Mus musculus. Briefly: Toxicity in Balb/c mouse model of hypereosinophilia assessed as reduction in body weight at 12.6 umol/kg, ip dosed daily 2 hrs before allergen challenge for 3 days and measured 24 hrs after last dose. In kind it is organism-based. The conditions noted are these: in vivo. The procedure, abridged:
as §1

Series [8] relates to Mus musculus. The series can be described thus: Inhibition of macrophages infiltration in Balb/c mouse model of 8 day model of allergic eosinophilic airway inflammation at 300 nmol/kg dosed intranasally 2 hrs before ovalbumin challenge by hemocytometry. In kind it is functional, organism-based.
The test system of series [9] is Mus musculus. The series can be described thus: Toxicity in Balb/c mouse model of hypereosinophilia assessed as induction of liver lesions at 350 umol/kg, ip dosed daily 2 hrs before allergen challenge for […] and measured 24 hrs after last dose by Gomori's trichrome staining based histological analysis. The conditions noted are these: in vivo. In kind it is organism-based.

The subject of series [10] is Mus musculus. Briefly: Toxicity in Balb/c mouse model of hypereosinophilia assessed as reduction in spleen weight at 350 umol/kg, ip dosed daily 2 hrs before allergen challenge for 3 days and measured 24 hrs after last dose. In kind it is organism-based. The settings on record: in vivo. Also on record: scale not given: the % may be the effect or the level left. A digest of the protocol: as §1

A short description of series [11]: Thermodynamic solubility in pH 7.4 PBS buffer incubated for 24 hrs at 22 degC by HPLC method. In kind it is physicochemical. The settings on record: read-out: Therm_solubility. The procedure, abridged: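 Powder dissolved to saturation in pH 7.4 PBS (100 mM sodium phosphate, 150 mM NaCl), or in PBS with 10% Cdx, and shaken 24 h. After centrifugation, supernatant quantified by HPLC against a per-compound calibration line prepared from the DMSO stock.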

Series [12] has as its system Mus musculus. The series can be described thus: Toxicity in Balb/c mouse model of hypereosinophilia assessed as induction of bristly hair at 350 umol/kg, ip dosed daily 2 hrs before allergen challenge for 10 days and measured 24 hrs after last dose. In kind it is organism-based. The settings on record: in vivo. The procedure, abridged:
as §3

For series [13], the target named is T2, C-C motif chemokine 22 (Homo sapiens) (UniProt O00626).
T2 sequence (whole entry): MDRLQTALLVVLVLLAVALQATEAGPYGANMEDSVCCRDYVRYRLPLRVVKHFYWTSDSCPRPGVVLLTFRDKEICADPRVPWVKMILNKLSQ
Briefly: Binding affinity to CCL22 (unknown origin) assessed as inhibition of CCL22-induced increase in intracellular calcium level in EGFP-tagged CCR4 expressing HEK cells at 10 uM.

The nature of series [14]: Kinetic solubility in pH 7.4 HEPES-BSA buffer at 5 uM incubated for 24 hrs at 20 degC by HPLC method. In kind it is physicochemical. The conditions noted are these: read-out: Kinetic_solubility. The procedure, abridged: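 Compound added from 10 mM DMSO stock to 5 μM in pH 7.4 HEPES-BSA buffer (1 g/L BSA), shaken 24 h at 20 °C. After centrifugation, supernatant concentration measured by HPLC against 5 and 10 μM standards.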

The subject of series [15] is Mus musculus. Briefly: Toxicity in Balb/c mouse model of hypereosinophilia assessed as induction of heart lesions at 350 umol/kg, ip dosed daily 2 hrs before allergen challenge for […] and measured 24 hrs after last dose by Gomori's trichrome staining based histological analysis. The settings on record: in vivo. In kind it is organism-based.
For series [16], the system named is Mus musculus. Briefly: Inhibition of lymphocytes infiltration in Balb/c mouse model of 8 day model of allergic eosinophilic airway inflammation at 300 nmol/kg dosed intranasally 2 hrs before ovalbumin challenge by hemocytometry. In kind it is functional, organism-based. A digest of the protocol:
as §2

In series [17] the test system is Mus musculus. The series can be described thus: Anti-inflammatory activity in Balb/c mouse model of hypereosinophilia assessed as inhibition of eosinophil infiltration at 350 umol/kg, ip dosed 2 hrs before allergen challenge. In kind it is functional. The procedure, abridged: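 Balb/c mice sensitized with OVA/alum i.p. and challenged intranasally with OVA on 3 consecutive days. Compounds given i.p. 2 h before each challenge: neutraligands 350 μmol/kg in PBS/CMC 1%, AMD3100 12.6 μmol/kg, dexamethasone 2.5 μmol/kg. BAL 24 h after the last challenge; absolute eosinophil counts; mean ± SEM, n=6/group.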

Series [18] has as its target Stromal cell-derived factor 1 (Homo sapiens, UniProt P48061). The series can be described thus: Binding affinity to CXCL12 (unknown origin) assessed as inhibition of CXCL12 -induced increase in intracellular calcium level in EGFP-tagged CXCR4 expressing HEK cells at 10 uM. In kind it is cell-based. The procedure, abridged: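 TRIC-r calcium assay, neutraligand protocol. Compound at 10 μM (DMSO control) tested against calcium responses triggered by 5 nM of each chemokine on its receptor line: CXCL12 on EGFP-CXCR4⁺ HEK, CCL17 or CCL22 on EGFP-CCR4⁺ HEK, CCL5 on EGFP-CCR5⁺ HEK, CCL2 on EGFP-CCR2⁺ HEK. Mean ± SD, n=3.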

A short description of series [19]: Chemical stability in pH 7.4 PBS buffer assessed as parent compound remaining at 10 uM incubated for 24 hrs by RP-HPLC method. In kind it is physicochemical. The settings on record: read-out: Stability. The procedure, abridged: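 Compound diluted from DMSO stock to 10 μM final (1% DMSO) in PBS pH 7.4, or in PBS with 10% w/w (2-hydroxypropyl)-β-cyclodextrin. Sampled at t0, 2, 4, 6 and 24 h and injected directly onto RP-HPLC. Percent remaining relative to t0 from peak area.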

Series [20] deals with Mus musculus. The series can be described thus: Toxicity in Balb/c mouse model of hypereosinophilia assessed as toxic signs at 350 umol/kg, ip dosed daily 2 hrs before allergen challenge for 10 days and measured 24 hrs after last dose. In kind it is organism-based. The conditions noted are these: in vivo. The procedure, abridged: as §3

≈ marks a conversion by molar mass, not a printed value. Calls of active or inactive are those of the source. The calls are words filed in the database; no cut-off is given here. Bounds are passed on as bounds.

Sequence of Stromal cell-derived factor 1 (P48061 whole entry): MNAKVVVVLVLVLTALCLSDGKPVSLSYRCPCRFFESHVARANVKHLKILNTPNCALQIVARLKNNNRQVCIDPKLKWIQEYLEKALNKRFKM
Sequence of C-C motif chemokine 2 (Homo sapiens) (P13500 24-99 limits assumed): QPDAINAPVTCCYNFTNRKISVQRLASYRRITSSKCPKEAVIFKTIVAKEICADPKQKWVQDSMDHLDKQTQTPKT

Turning to `COc1cc(-c2cc(-c3ccc(Cl)cc3)nc(=O)[nH]2)ccc1O`, the Activity in the series with Mus musculus [1] is 0%; in the series on Mus musculus [2], “Non-Toxic”; with Mus musculus [6], “Non-Toxic”; with Mus musculus [7], “Non-Toxic”; in the series with Mus musculus [9], “Non-Toxic”; in the series with Mus musculus [10], 0%. The Activity entry in the series with Mus musculus [12], in the series with Mus musculus [15] and in the series with Mus musculus [20] was “Non-Toxic” in each case. The inhibition result (in series [3]; in series [4]; in the series on Mus musculus [8]; in series [13]; in the series with Mus musculus [16]) was “inactive” in each case. In addition, the inhibition in vivo at 0.3 µmol/kg in the series with Mus musculus [5] was determined as 48%. The solubility thermodynamic at 24 h in series [11] is 36.4 µM (≈ 12 µg/mL). Further, the solubility kinetic at 24 h, 5 µM in series [14] was greater than 5 µM. The inhibition in vivo at 350 µmol/kg with Mus musculus [17] amounted to 55%. In series [18], the inhibition entry was “Active”. Besides, in [19], the remaining at 24 h, 10 µM worked out at 100%.

A word on the inhibition in vivo: it is how much of the control response was suppressed.
